{
  "source": "paper PMC9486669",
  "about": "(Veterinary and Animal Science, 2022)",
  "key": {"[1]": {"test": "GNL plasma levels after yeast-encapsulated GNL in the FEC trial", "format": "in vivo, Corriedale lambs", "conditions": "lambs; yeast-encapsulated GNL 100 mg/kg oral, four doses every 24 h"}, "[2]": {"conditions": "rats, cited from earlier work"}, "[3]": {"test_system": "Haemonchus contortus", "test": "Fecal egg count reduction in lambs infected with resistant H. contortus", "format": "in vivo", "in_short": "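Corriedale lambs artificially infected with a resistant H. contortus isolate received yeast-encapsulated test compound, 100 mg/kg orally, as four doses every 24 h. Faeces were sampled on days −1, 7 and 14, and epg was counted by modified McMaster (sensitivity 10 epg). FECR was calculated per McKenna from arithmetic mean epg: day −1 (T1) versus days 7 and 14 (T2).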"}, "[4]": {"test_system": "Trichostrongylus axei", "conditions": "in vitro; ref Helal et al., 2020; cited from earlier work"}, "[5]": {"test_system": "Ancylostoma ceylanicum and Trichuris muris", "conditions": "encapsulated monoterpene, in vitro; ref Mirza et al., 2020; cited from earlier work"}, "[6]": {"test_system": "Haemonchus contortus", "conditions": "in vitro; ref Helal et al., 2020; cited from earlier work"}, "[7]": {"test_system": "Caenorhabditis elegans", "conditions": "read-out: LC50 (mortality); in vitro; ref Abdel-Rahman et al., 2013; cited from earlier work"}, "[8]": {"test_system": "Teladorsagia circumcincta", "conditions": "in vitro; ref Helal et al., 2020; cited from earlier work"}, "[9]": {"test_system": "FMO", "test": "FMO-dependent metabolism: BZ N-oxidase activity in sheep liver microsomes", "format": "in vitro ADME"}, "[10]": {"format": "in vivo, Corriedale lambs", "conditions": "lambs"}, "[11]": {"conditions": "ref Miró et al., 2020b; cited from earlier work"}, "[12]": {"test_system": "FMO", "conditions": "sheep liver microsomes, ref Miró et al. 2020b, 2020c; cited from earlier work"}, "[13]": {"molecular_target": "T1, CYP1A1 (Ovis aries, UniProt P56591)", "T1 sequence (P56591 1-519)": "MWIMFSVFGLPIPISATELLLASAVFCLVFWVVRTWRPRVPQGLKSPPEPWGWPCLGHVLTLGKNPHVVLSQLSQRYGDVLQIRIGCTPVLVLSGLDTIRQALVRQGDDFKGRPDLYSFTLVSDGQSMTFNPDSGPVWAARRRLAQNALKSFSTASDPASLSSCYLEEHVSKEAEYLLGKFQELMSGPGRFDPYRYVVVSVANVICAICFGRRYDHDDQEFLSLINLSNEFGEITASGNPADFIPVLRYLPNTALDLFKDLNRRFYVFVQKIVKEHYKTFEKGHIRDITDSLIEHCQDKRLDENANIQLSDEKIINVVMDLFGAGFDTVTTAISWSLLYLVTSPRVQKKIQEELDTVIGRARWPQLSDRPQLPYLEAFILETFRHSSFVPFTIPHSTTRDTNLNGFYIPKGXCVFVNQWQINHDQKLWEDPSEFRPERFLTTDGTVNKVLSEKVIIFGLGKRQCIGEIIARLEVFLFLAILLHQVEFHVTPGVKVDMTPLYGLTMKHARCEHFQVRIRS", "conditions": "sheep liver microsomes, ref Miró et al. 2020b, 2020c; cited from earlier work"}, "[14]": {"test_system": "sheep liver microsomes", "conditions": "ref Miró et al. 2020b, 2020c; cited from earlier work"}, "[15]": {"test_system": "ruminal incubations", "conditions": "ref Miró et al., 2020b; cited from earlier work"}, "[16]": {"test_system": "gram-positive and negative bacteria", "conditions": "ref Nagoor Meeran et al., 2017; cited from earlier work"}, "[17]": {"test_system": "Rhipicephalus microplus", "conditions": "encapsulated in Saccharomyces cerevisiae; ref da Silva Lima et al., 2017; cited from earlier work"}},
  "note": "Several values for one entry are separate records, joined by “and”; a condition that tells them apart may be missing. Equal values may be shown once. Entries after “also recorded” stand apart in the source; their conditions may differ.",
  "data": [
    {"smiles": "CC(C)=CCC/C(C)=C/CO", "note": "[GNL, 3,7-dimethylocta-trans-2,6-dien-1-ol]", "values": [
      {"measurement": "time of GNL detection in plasma", "setting": "[1]", "value": "detected in plasma only at 1 h post-treatment; also recorded: detected in plasma only at 1 h post-administration"},
      {"measurement": "elimination half-life", "setting": "[2]; intravenous infusion of 12.5 mg, ref Pavan et al. (2018)", "value": "about 12 min"},
      {"measurement": "time at which Cmax in the bloodstream was achieved", "setting": "[2]; oral administration, ref Pavan et al., 2018", "value": 30, "unit": "min"},
      {"measurement": "effect on fecal egg counts", "setting": "[3]; 7 and 14 days after first dose, four doses of GNL", "value": "did not significantly decrease"},
      {"measurement": "FECR (fecal egg count reduction), in vivo efficacy", "setting": "[3]; day 14, lambs, GNL 100 mg/kg oral x 4, 95% LCL-UCL 0-82.3", "value": 40.5, "unit": "%"},
      {"measurement": "reduction of larval motility", "setting": "[4]", "value": 90, "unit": "%"},
      {"measurement": "classification of action", "setting": "[5]", "value": "fast acting at a moderately high dose"},
      {"measurement": "reduction of larval motility", "setting": "[6]", "value": 82, "unit": "%"},
      {"measurement": "LC50", "setting": "[7]", "value": 14, "unit": "µg/mL"},
      {"measurement": "reduction of larval motility", "setting": "[8]", "value": 94, "unit": "%"},
      {"measurement": "BZ N-oxidase activity, lower compared to absence of GNL", "setting": "[9]; 0.2 mM GNL", "value": "65.5 ± 13.6", "unit": "%"},
      {"measurement": "BZ N-oxidase activity (FMO pathway), lower compared to absence of GNL", "setting": "[9]; 2 mM GNL", "value": "84.5 ± 4.84% and 84.5%"},
      {"measurement": "mean GNL plasma concentration expressed", "setting": "[10]; 1 h after second oral dose of GNL 100 mg/kg", "value": 0.02, "unit": "mM"},
      {"measurement": "mean GNL plasma concentration", "setting": "[10]; 1 h after second oral dose of GNL 100 mg/kg (emulsion)", "value": "3.04 ± 1.33 µg/mL and 3.04 µg/mL"}
    ]},
    {"smiles": "Cc1ccc(C(C)C)c(O)c1", "note": "[TML, thymol]", "values": [
      {"measurement": "effect on systemic exposure of ABZ metabolites", "setting": "[11]", "value": "did not improve"},
      {"measurement": "effect on FMO-dependent metabolism", "setting": "[12]", "value": "inhibited"},
      {"measurement": "effect on CYP1A1-dependent metabolism", "setting": "[13]", "value": "inhibited"},
      {"measurement": "effect on S-oxygenation of ABZ", "setting": "[14]", "value": "delayed"},
      {"measurement": "effect on formation of ABZ from ABZSO", "setting": "[15]", "value": "completely abolish"},
      {"measurement": "MIC", "setting": "[16]", "value": 150, "unit": "µg/mL"}
    ]},
    {"smiles": "Cc1ccc(C(C)C)cc1O", "note": "[carvacrol]", "values": [
      {"measurement": "decrease of LC50 after encapsulation compared to non-encapsulated", "setting": "[17]", "value": 2.5, "unit": "fold"}
    ]}
  ]
}
